Source: PubChem BioAssay (Johns Hopkins Ion Channel Center)
The list is not random: actives were taken first. Their share in the collection is about 3.7%.
KCNK3 block – human KCNK3 channel inhibition, primary screen. AID 602410. B-score at 10 µM. actives 0.84% (n = 340,000). O14649. CHO-KCNK3 thallium flux, FluxOR fluorescence; hits give low values;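 active = B-score under library mean minus 4 SD, starting fluorescence ratio at most library mean plus 5 SD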;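 note: more negative B-score means stronger inhibition of thallium flux through KCNK3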
Target sequence (O14649 whole entry, looked up): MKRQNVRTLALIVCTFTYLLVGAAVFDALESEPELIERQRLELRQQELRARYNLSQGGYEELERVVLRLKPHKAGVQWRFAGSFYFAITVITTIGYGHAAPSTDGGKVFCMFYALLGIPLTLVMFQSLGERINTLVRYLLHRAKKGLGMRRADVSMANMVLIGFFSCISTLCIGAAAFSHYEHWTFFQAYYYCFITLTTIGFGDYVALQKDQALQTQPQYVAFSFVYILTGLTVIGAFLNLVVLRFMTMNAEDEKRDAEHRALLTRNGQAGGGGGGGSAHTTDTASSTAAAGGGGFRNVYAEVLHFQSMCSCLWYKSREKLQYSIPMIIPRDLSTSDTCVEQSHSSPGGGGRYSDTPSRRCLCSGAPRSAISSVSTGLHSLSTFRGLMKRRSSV
KCNQ1 block – human KCNQ1 channel inhibition; CHO-K1 KCNQ1, FluxOR thallium flux fluorescence; hits give high values; B-score at 10 µM; P51787; actives 1.3% (n = 310,000);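 active = compounds whose thallium flux B-score, printed positive for inhibition, exceeds three library SD while starting fluorescence stays within three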;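 note: channel opened by potassium depolarization with thallium stimulus after 20 min compound exposure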
KCNQ1 pot – human KCNQ1 channel potentiation or activation; CHO-K1 KCNQ1, thallium flux FluxOR fluorescence; hits give high values; B-score at 10 µM; actives 0.35% (n = 310,000); AID 2648;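 active = fluorescence ratio B-score, a plate-corrected score, at least three library SD, with initial intensity B-score within 5 SD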
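Schedule – 37 °C overnight plating, 90-min dark dye load, 20-min compound pretreatment · System – stable KCNQ1 CHO-K1 line · Probe or stimulus – thallium- and potassium-containing depolarizing buffer · Measured by – kinetic FluxOR fluorescence, 10 s baseline plus 110 s post-stimulus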
hERG protect – compounds protecting human hERG from proarrhythmic drug block; CHO-hERG, FluxOR thallium flux, dofetilide IC70 present; activation (rescue from dofetilide block), less the hit threshold, % at 10 µM; actives 0.51% (n = 310,000); Q12809;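 active = activation above the mean of controls blocked by dofetilide plus 5 SD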;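 note: thallium influx through hERG after potassium depolarization seen as dye fluorescence rise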
KCNK9 inh – human KCNK9 channel inhibition. B-score at 10 µM. AID 488922. HEK293 KCNK9, FluxOR thallium flux fluorescence; hits give low values. actives 1.2% (n = 310,000);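 active = ratio B-score over 3 SD below the library mean, with starting fluorescence within 5 SD of its mean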;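 note: negative B-score means less thallium flux so channel inhibition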
Kir21 inh – blocks the mouse Kir2.1 inward-rectifier potassium channel; P35561; HEK293-Kir2.1, FluxOR thallium flux fluorescence; hits give low values; B-score at 10 µM; actives 0.85% (n = 310,000);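 active = fluorescence ratio B-score at or below minus 3 SD of library scores, with starting-brightness B-score within 2 SD, cut at about -4.2 in these data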;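 note: channel flux triggered by added potassium and thallium sulfate stimulus; B-score of peak minus minimum fluorescence over baseline after thallium stimulus; more negative B-score means stronger Kir2.1 block with less thallium influx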
KCNK9 block conf – confirmation of human KCNK9 potassium channel inhibitors. shares compounds with KCNK9 inh. actives 43% (n = 4,900). HEK293 KCNK9 cells, FluxOR thallium flux fluorescence. inhibition, % at 10 µM;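 active = thallium signal inhibited by more than 5 SD of the compound-free buffer control wells, on both duplicate plates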;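 note: 0% = assay buffer control wells without compound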
Kir2-1 spec – mouse Kir2.1 off-target activity of KCNK9 modulators | AID 492993 | Kir2.1 cells, FluxOR thallium flux fluorescence | shares compounds with KCNK9 inh | actives 4% (n = 4,900) | inhibition, % at 10 µM;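 active = thallium signal drop more than 5 SD beyond the mean of the no-compound control wells, seen in both duplicate plates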;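 note: signal is fluorescence rise after thallium addition divided by baseline fluorescence; plate controls were assay buffer only for no effect and full block by chlorpromazine control for full effect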
KCNK9 uninduced – non-induced cell nonspecific activity of KCNK9 modulators. shares compounds with KCNK9 inh. non-induced KCNK9-HEK293, FluxOR thallium flux. inhibition, % at 10 µM. actives 40% (n = 4,900). AID 492997;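 active = thallium signal drop beyond 5 SD of the untreated control mean, on both duplicate plates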;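 note: plate controls were buffer only IC0 wells for no effect and SID17386958 at its maximal inhibitory level for full effect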
Starred values were filed as active, the others as inactive; i = inactive; nt = no result given.

SMILES	KCNK3 block	KCNQ1 block	KCNQ1 pot	hERG protect	KCNK9 inh	Kir21 inh	KCNK9 block conf	Kir2-1 spec	KCNK9 uninduced
CN(N=Nc1nc[nH]c1C(=O)NN)C1CCCCC1	i	nt	nt	nt	nt	nt	nt	nt	nt
CCn1nc(C(=O)OCC(=O)c2cc(C)n(Cc3cccs3)c2C)c2ccccc2c1=O	i	i	i	-17	i	-0.1	i	i	i
Cc1cccc(Nc2nc(NCc3ccco3)c3ccccc3n2)c1	i	10*	i	-25	-8.1*	-14*	49%*	86%*	i
O=C(Nc1nnc(-c2ccc3c(c2)CCCC3)o1)c1ccccc1	i	i	33*	-9	i	0.95	i	i	i
CS(=O)(=O)c1ccc2nc(NC(=O)C3CC3)sc2c1	i	i	i	-7	i	0.31	nt	nt	nt
COc1ccccc1N1CCN(/N=C/C=C\c2ccccc2[N+](=O)[O-])CC1	i	i	i	-16	i	2.6	i	i	i
Clc1cc(Br)ccc1OCCOCCOc1cccc2cccnc12	i	i	i	-2	i	-0.73	nt	nt	nt
Cc1ccc(C)c(C(=O)CCC(=O)O)c1	i	i	i	-4	i	0	nt	nt	nt
O=C(NCC(O)c1ccc2ccccc2c1)c1c(F)cccc1F (stereo unspecified)	i	i	i	0	i	-0.15	nt	nt	nt
Cc1ccc(S(=O)(=O)N/N=C/c2ccccc2F)cc1[N+](=O)[O-]	i	i	i	1	i	-0.03	nt	nt	nt
Cc1ccc(CNC(=O)c2cc3c(-c4ccc(Cl)cc4)nn(C)c3s2)o1	-12*	11*	i	-3	-12*	-1.2	56%*	i	35%*
CC(=O)Nc1cccc(/C(C)=N/NS(=O)(=O)c2ccc(C)cc2)c1	i	i	i	-9	i	0.32	nt	nt	nt
CCOC(=O)c1ccccc1NC(=O)COC(=O)c1cc([N+](=O)[O-])ccc1N1CCOCC1	i	i	i	-14	i	-0.51	nt	nt	nt
COc1ccc(Br)cc1C(=O)Nc1cccc(NC(=O)c2ccco2)c1	i	i	i	-21	-18*	0.01	59%*	i	i
Cc1sc2ncn(-c3ccccc3)c(=O)c2c1C	i	i	i	-10	i	1	nt	nt	nt
COc1ccc(CCNC(=O)c2ccc(Cl)c(S(=O)(=O)N(C)c3ccccc3)c2)cc1	i	i	i	-8	i	-0.18	i	i	i
Cc1ccc(F)c(NC(=O)c2ccc(Cn3cc(Cl)cn3)cc2)c1	i	i	i	-10	i	0.09	nt	nt	nt
c1ccc2c(Nc3ccc4c(c3)OCCO4)c3c(nc2c1)CCC3	i	i	i	-13	i	-0.98	nt	nt	nt
COc1cccc(CN(C)C(=O)CNC(=O)c2sc3ccccc3c2Cl)c1OC	i	i	i	-14	i	-0.56	i	i	i
CC(C)C1COC(c2cccn2Cc2ccccc2Cl)=N1 (stereo unspecified)	i	i	i	-4	i	0.51	i	i	30%*
Cc1ccsc1C(=O)C1CCCN(Cc2cc(F)ccc2-n2cccn2)C1 (stereo unspecified)	i	i	i	-11	i	-0.6	i	i	i
O=[N+]([O-])c1c(N2CCN(CCO)CC2)nc2ccccn12	i	i	i	-6	i	-1.7	nt	nt	nt
